# According to ChEMBL document CHEMBL1667760, “Synthesis and biological evaluation of 3,5-diaryl isoxazoline/isoxazole linked 2,3-dihydroquinazolinone hybrids as anticancer agents” (2011):
# Activity calls are given as the source filed them. The calls are words filed in the database; no cut-off is given here.
# Legend:
# CCRF-CEM = test: Cytotoxicity against human CCRF-CEM cells after 48 hrs by sulforhodamine B assay; assay type: functional
# Method in brief: (§1)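 Run by the NCI 60-cell-line screen. A one-dose pre-test was done first, followed by the main test over a 5-log dose range (10^-4 to 10^-8 M). Results are reported as log molar GI50 (50% net growth inhibition), TGI (total growth inhibition) and LC50 (50% net cell death), with mean-graph midpoints across all lines.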
# HL-60(TB) = test: Cytotoxicity against human HL-60(TB) cells after 48 hrs by sulforhodamine B assay; assay type: functional; conditions: HL-60, 48 h
# Method in brief: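 Run by the NCI 60 human tumour cell line screen. A one-dose pre-test across sixty lines came first. The main test then used a 5-log dose range (10^-4–10^-8 M). Values derived per cell line were GI50 (log molar concentration for 50% net growth inhibition), TGI (total growth inhibition) and LC50 (50% net cell death).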
# [1] = Cytotoxicity against human […] cells after 48 hrs by sulforhodamine B assay; assay type: functional; method in brief: as §1
# A549 = test: Cytotoxicity against human A549 cells after 48 hrs by sulforhodamine B assay; assay type: functional; conditions: A549, 48 h
# Method in brief: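 Cells were grown in RPMI 1640 with 10% FBS and 2 mM L-glutamine, plated at densities set by doubling time, and pre-incubated 24 h at 37 °C, 5% CO2. Drugs were tested at 0.1, 1, 10 and 100 µM in triplicate wells for 48 h continuous exposure. Cells were fixed with 10% TCA (final) and stained with 0.4% SRB. A540 was read against a 690 nm reference, and percent growth was calculated relative to control. Experiments were repeated three times.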
# HOP-92 = test: Cytotoxicity against human HOP92 cells after 48 hrs by sulforhodamine B assay; assay type: functional; conditions: HOP-92, 48 h; method in brief: as §1
# NCI-H23 = test: Cytotoxicity against human NCI-H23 cells after 48 hrs by sulforhodamine B assay; assay type: functional; conditions: NCI-H23, 48 h; method in brief: as §1
# NCI-H460 = test: Cytotoxicity against human NCI-H460 cells after 48 hrs by sulforhodamine B assay; assay type: functional; conditions: NCI-H460, 48 h; method in brief: as §1
# COLO 205 = test: Cytotoxicity against human COLO205 cells after 48 hrs by sulforhodamine B assay; assay type: functional; conditions: COLO 205, 48 h; method in brief: as §1
# KM12 = test: Cytotoxicity against human KM12 cells after 48 hrs by sulforhodamine B assay; assay type: functional; conditions: KM12, 48 h; method in brief: as §1
# SW-620 = test: Cytotoxicity against human SW620 cells after 48 hrs by sulforhodamine B assay; assay type: functional; conditions: SW-620, 48 h
# Method in brief: (§2)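 NCI 60-cell-line panel screen of human tumor lines: a one-dose pre-test, then the main test over a 5-log range (10^-4–10^-8 M). GI50, TGI and LC50 are reported as log molar concentrations for 50% net growth inhibition, total growth inhibition and 50% net cell death. Mean graph midpoints are also calculated.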
# DU-145 = test: Cytotoxicity against human DU145 cells after 48 hrs by sulforhodamine B assay; assay type: functional; conditions: DU-145, 48 h; method in brief: as §1
# SNB-75 = test: Cytotoxicity against human SNB75 cells after 48 hrs by sulforhodamine B assay; assay type: functional; conditions: SNB-75, 48 h; method in brief: as §2
# M14 = test: Cytotoxicity against human M14 cells after 48 hrs by sulforhodamine B assay; assay type: functional; conditions: M14, 48 h; method in brief: as §1
# SK-MEL-2 = test: Cytotoxicity against human SK-MEL-2 cells after 48 hrs by sulforhodamine B assay; assay type: functional; conditions: SK-MEL-2, 48 h; method in brief: as §1
# IGROV-1 = test: Cytotoxicity against human IGROV1 cells after 48 hrs by sulforhodamine B assay; assay type: functional; conditions: IGROV-1, 48 h; method in brief: as §1
# NCI/ADR-RES = test: Cytotoxicity against human NCI/ADR-RES cells after 48 hrs by sulforhodamine B assay; assay type: functional; method in brief: as §1
# TK-10 = test: Cytotoxicity against human TK10 cells after 48 hrs by sulforhodamine B assay; assay type: functional; conditions: TK-10, 48 h; method in brief: as §2
# MDA-MB-231 = test: Cytotoxicity against human MDA-MB-231 cells after 48 hrs by sulforhodamine B assay; assay type: functional; conditions: MDA-MB-231, 48 h; method in brief: as §1
# T47D = test: Cytotoxicity against human T47D cells after 48 hrs by sulforhodamine B assay; assay type: functional; method in brief: as §2
# MCF7 [2] = test: Cell cycle arrest in human MCF7 cells assessed as accumulation at G1 phase at 5 uM after 24 hrs using propidium iodide staining by flow cytometry relative to control; assay type: functional
# Method in brief: (§3)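 MCF-7 cells were seeded at 5×10^5 per 60 mm dish and grown 24 h. They were then exposed to 5 uM compound for a further 24 h, with untreated control cells alongside. Cells were trypsinised, fixed in ice-cold 70% ethanol (4 °C, 30 min), treated with 1 mg/ml RNase A (37 °C, 30 min) and stained with propidium iodide/citrate/Triton solution. DNA content was read by flow cytometry on 20,000 events.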
# MCF7 [3] = test: Cell cycle arrest in human MCF7 cells assessed as accumulation at S phase at 5 uM after 24 hrs using propidium iodide staining by flow cytometry relative to control; assay type: functional; method in brief: as §3
# MCF7 [4] = test: Induction of apoptosis in human MCF7 cells assessed as nuclear fragmentation at 5 uM after 48 hrs by DAPI staining; assay type: functional, cell-based
# Method in brief: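 MCF-7 cells grown on glass coverslips and incubated 48 h with or without compound. Fixed in 3% paraformaldehyde/0.02% glutaraldehyde in PBS, stained with DAPI, and nuclear morphology examined by fluorescence microscopy.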
# MCF7 [5] = test: Reduction of cyclin A expression in human MCF7 cells at 5 uM after 24 hrs by Western blotting; assay type: functional, cell-based
# Method in brief: (§4)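 MCF-7 cells, kept in DMEM with 10% fetal calf serum at 37 °C under 5% CO2, treated 24 h. Lysis in ice-cold RIPA with protease inhibitors; Bradford quantitation; 30 µg protein per lane on 12% SDS-PAGE, then PVDF. Primary antibodies (1:500) at 4 °C overnight; HRP secondary (1:2000); chemiluminescence detection; β-actin loading control.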
# MCF7 [6] = test: Reduction of cyclin B expression in human MCF7 cells at 5 uM after 24 hrs by Western blotting; assay type: functional, cell-based; method in brief: as §4
# [7] = read-out: pLC50 (the source's name) (converted)
smiles,measurement,setting,value
COc1cc(C2NC(=O)c3ccccc3N2)ccc1OCCCCCOc1c(OC)cc(C2=NOC(c3cc(OC)c(OC)c(OC)c3)C2)cc1OC (configuration not stated),GI50,CCRF-CEM,0.631 µM
same,CC50,CCRF-CEM; [7],> 100 µM
same,TGI,CCRF-CEM; read-out: pTGI,> 100 µM
same,GI50,HL-60(TB),11.2 µM
same,CC50,HL-60(TB); [7],> 100 µM
same,TGI,HL-60(TB); read-out: pTGI,> 100 µM
same,GI50,[1],0.0851 µM
same,CC50,[1]; [7],> 100 µM
same,TGI,[1]; read-out: pTGI (converted),2.29 µM
same,LC50,A549,> 100 µM
same,GI50,A549; read-out: pGI50 (converted),0.324 µM
same,TGI,A549; read-out: pTGI,> 100 µM
same,GI50,HOP-92,60.3 µM
same,CC50,HOP-92; [7],> 100 µM
same,TGI,HOP-92; read-out: pTGI,> 100 µM
same,GI50,NCI-H23,0.603 µM
same,CC50,NCI-H23; [7],> 100 µM
same,TGI,NCI-H23; read-out: pTGI,> 100 µM
same,GI50,NCI-H460,13.5 µM
same,CC50,NCI-H460; [7],> 100 µM
same,TGI,NCI-H460; read-out: pTGI (converted),60.3 µM
same,GI50,COLO 205,34.7 µM
same,CC50,COLO 205; [7],> 100 µM
same,TGI,COLO 205; read-out: pTGI,> 100 µM
same,GI50,KM12,5.5 µM
same,CC50,KM12; [7],> 100 µM
same,TGI,KM12; read-out: pTGI,> 100 µM
same,GI50,SW-620,10.2 µM
same,CC50,SW-620; [7],> 100 µM
same,TGI,SW-620; read-out: pTGI,> 100 µM
same,GI50,DU-145,22.4 µM
same,CC50,DU-145; [7],> 100 µM
same,TGI,DU-145; read-out: pTGI,> 100 µM
same,GI50,SNB-75,11.2 µM
same,CC50,SNB-75; [7],> 100 µM
same,TGI,SNB-75; read-out: pTGI,> 100 µM
same,GI50,M14,20.9 µM
same,CC50,M14; [7],> 100 µM
same,TGI,M14; read-out: pTGI,> 100 µM
same,GI50,SK-MEL-2,35.5 µM
same,CC50,SK-MEL-2; [7],> 100 µM
same,TGI,SK-MEL-2; read-out: pTGI,> 100 µM
same,GI50,IGROV-1,1.12 µM
same,CC50,IGROV-1; [7],> 100 µM
same,TGI,IGROV-1; read-out: pTGI (converted),50.1 µM
same,GI50,NCI/ADR-RES,15.1 µM
same,CC50,NCI/ADR-RES; [7],> 100 µM
same,TGI,NCI/ADR-RES; read-out: pTGI,> 100 µM
same,GI50,TK-10,> 100 µM
same,CC50,TK-10; [7],> 100 µM
same,TGI,TK-10; read-out: pTGI,> 100 µM
same,GI50,MDA-MB-231,14.8 µM
same,CC50,MDA-MB-231; [7],> 100 µM
same,TGI,MDA-MB-231; read-out: pTGI,> 100 µM
same,GI50,T47D,0.191 µM
same,CC50,T47D; [7],> 100 µM
same,TGI,T47D; read-out: pTGI,> 100 µM
same,Activity,MCF7 [2],32.15%
same,Activity,MCF7 [3],22.38%
same,inhibition,MCF7 [4],Active
same,Activity,MCF7 [5],Active
same,Activity,MCF7 [6],Active
